Source: ChEMBL document CHEMBL3124843, “Synthesis, cytostatic, antimicrobial, and anti-HCV activity of 6-substituted 7-(het)aryl-7-deazapurine ribonucleosides” (J Med Chem, 2014)
Activity calls are given as the source filed them. The rule behind the calls is not given here.

What was measured:
[1] = Cytotoxicity against human HuH7 cells infected with Hepatitis C virus subtype 1b; type: cell-based, Huh-7
[2] = tested on: Staphylococcus haemolyticus; assay: Antibacterial activity against methicillin-resistant Staphylococcus haemolyticus A/16568 after 24 hrs; type: functional, organism-based
K562 [3] = assay: Cytostatic activity against human K562 cells after 72 hrs by MTT assay; type: functional, cell-based; settings: K562, 72 h
Summary of the method: (§1)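 IC50 is the concentration that cuts cell growth by 50%, read by quantitative metabolic MTT staining after a 3-day treatment. The resistant sublines were made by raising the concentration of the cytotoxic drug step by step. CEM-DNR-bulk (daunorubicin-selected) stably overexpresses mrp-1. K562-TAX (paclitaxel-selected) expresses only mdr-1. HCT116p53−/− carries null p53 alleles. BJ and MRC-5 are nonmalignant fibroblasts.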

Hepatitis C virus [4] = assay: Antiviral activity against Hepatitis C virus subtype 1b infected in human HuH7 cells; type: functional, organism-based, Hepacivirus hominis; settings: genotype 1b, Huh-7
[5] = Cytotoxicity against human HuH7 cells infected with Hepatitis C virus subtype 2a; type: cell-based, Huh-7
Escherichia coli [6] = assay: Antibacterial activity against multi-resistant Escherichia coli C/16702 after 24 hrs; type: functional, organism-based
Pichia kudriavzevii = assay: Antifungal activity against Candida crusei after 48 hrs; type: functional, organism-based
Candida parapsilosis = assay: Antifungal activity against Candida parapsilosis after 48 hrs; type: functional, organism-based
HL-60 = assay: Antiproliferative activity against human HL60 cells after 72 hrs by XTT assay; type: functional, cell-based; settings: HL-60, 72 h
Summary of the method: (§2)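 Antiproliferative test on HL-60 promyelocytic leukemia and HeLa S3 cervical carcinoma cells growing in liquid suspension.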

CCRF-CEM [7] = assay: Cell cycle arrest in human CCRF-CEM cells assessed as accumulation at sub-G1 phase at IC50 after 24 hrs by propidium iodide staining-based flow cytometric analysis (reference value: 9.6%); type: functional
HCT-116 [8] = assay: Cytostatic activity against human HCT116 cells after 72 hrs by MTT assay; type: functional, cell-based; settings: HCT-116, 72 h; summary of the method: as §1
[9] = Antiproliferative activity against human HeLaS3 cells after 72 hrs by XTT assay; type: functional, cell-based; settings: HeLa S3, 72 h; summary of the method: as §2
Hepatitis C virus [10] = assay: Antiviral activity against Hepatitis C virus subtype 2a infected in human HuH7 cells; type: functional, organism-based, Hepacivirus hominis; settings: genotype 2a, Huh-7
Pseudomonas aeruginosa [11] = assay: Antibacterial activity against Pseudomonas aeruginosa CCM 3955 after 24 hrs; type: functional, organism-based
[12] = Cytostatic activity against human CEM-DNR-bulk cells after 72 hrs by MTT assay; type: functional, cell-based; summary of the method: as §1
BJ = assay: Cytostatic activity against human BJ cells after 72 hrs by MTT assay; type: ADME, cell-based; summary of the method: as §1
Staphylococcus aureus [13] = assay: Antibacterial activity against Staphylococcus aureus CCM 3953 after 24 hrs; type: functional, organism-based
Candida tropicalis = assay: Antifungal activity against Candida tropicalis after 48 hrs; type: functional, organism-based
Staphylococcus aureus [14] = assay: Antibacterial activity against methicillin-resistant Staphylococcus aureus MRSA 4591 after 24 hrs; type: functional, organism-based
Enterococcus faecalis = assay: Antibacterial activity against Enterococcus faecalis CCM 4224 after 24 hrs; type: functional, organism-based
HCT-116 [15] = assay: Cytostatic activity against p53-deficient human HCT116 cells after 72 hrs by MTT assay; type: functional, cell-based; settings: HCT-116, 72 h; summary of the method: as §1
CCRF-CEM [16] = assay: Inhibition of RNA synthesis in human CCRF-CEM cells assessed as BrU-positive cells at IC50 after 24 hrs by propidium iodide staining-based flow cytometric analysis (reference value: 43.3%); type: functional; design: scale not given: the % may be the effect or the level left
MRC5 = assay: Cytostatic activity against human MRC5 cells after 72 hrs by MTT assay; type: ADME, cell-based; settings: MRC5, 72 h; summary of the method: as §1
Pseudomonas aeruginosa [17] = assay: Antibacterial activity against multi-resistant Pseudomonas aeruginosa A/16575 after 24 hrs; type: functional, organism-based
A549 = assay: Cytostatic activity against human A549 cells after 72 hrs by MTT assay; type: functional, cell-based; settings: A549, 72 h; summary of the method: as §1
K562 [18] = assay: Cytostatic activity against paclitaxel-resistant human K562 cells after 72 hrs by MTT assay; type: functional, cell-based; settings: K562, 72 h; summary of the method: as §1
Escherichia coli [19] = assay: Antibacterial activity against Escherichia coli CCM 3954 after 24 hrs; type: functional, organism-based
HepG2 = assay: Antiproliferative activity against human HepG2 cells after 72 hrs by XTT assay; type: functional, cell-based; settings: HepG2, 72 h
CCRF-CEM [20] = assay: Mitotic arrest in human CCRF-CEM cells assessed as pH3Ser10-positive cells at IC50 after 24 hrs by propidium iodide staining-based flow cytometric analysis (reference value: 1.4%); type: functional
CCRF-CEM [21] = assay: Cytostatic activity against human CCRF-CEM cells after 72 hrs by MTT assay; type: functional, cell-based; summary of the method: as §1
Candida albicans = assay: Antifungal activity against Candida albicans after 48 hrs; type: functional, organism-based

SMILES | CC50 [1] | Activity [2] | IC50 (K562 [3]) | EC50 (Hepatitis C virus [4]) | CC50 [5] | Activity (Escherichia coli [6]) | Activity (Pichia kudriavzevii) | Activity (Candida parapsilosis) | IC50 (HL-60) | IC50 (HCT-116 [8]) | IC50 [9] | EC50 (Hepatitis C virus [10]) | Activity (Pseudomonas aeruginosa [11]) | IC50 [12] | IC50 (BJ) | Activity (Staphylococcus aureus [13]) | Activity (Candida tropicalis) | Activity (Staphylococcus aureus [14]) | Activity (Enterococcus faecalis) | IC50 (HCT-116 [15]) | other results
COc1ncnc2c1c(-c1ccsc1)cn2[C@@H]1O[C@H](CO)[C@@H](O)[C@H]1O | > 44000 nM | inactive | 90 nM | 550 nM | > 44000 nM | inactive | inactive | inactive | 130 nM | 120 nM | 3350 nM | > 44000 nM | inactive | 7640 nM | 64300 nM | inactive | inactive | inactive | inactive | 140 nM | Activity (CCRF-CEM [7]): 75%; Activity (CCRF-CEM [16]): 0.5%; IC50 (MRC5): 75300 nM; Activity (Pseudomonas aeruginosa [17]): inactive; IC50 (A549): 5170 nM; IC50 (K562 [18]): 3450 nM; Activity (Escherichia coli [19]): inactive; IC50 (HepG2): 430 nM; Activity (CCRF-CEM [20]): 2.9%; IC50 (CCRF-CEM [21]): 2570 nM; Activity (Candida albicans): inactive
C#Cc1cn([C@@H]2O[C@H](CO)[C@@H](O)[C@H]2O)c2ncnc(N(C)C)c12 | > 44000 nM | inactive | 110 nM | 70 nM | > 44000 nM | inactive | inactive | inactive | 290 nM | 180 nM | 810 nM | 100 nM | inactive | 240 nM | 410 nM | inactive | inactive | inactive | inactive | 290 nM | Activity (CCRF-CEM [7]): 8.9%; Activity (CCRF-CEM [16]): 8.6%; IC50 (MRC5): 36100 nM; Activity (Pseudomonas aeruginosa [17]): inactive; IC50 (A549): 390 nM; IC50 (K562 [18]): 260 nM; Activity (Escherichia coli [19]): inactive; IC50 (HepG2): 1320 nM; Activity (CCRF-CEM [20]): 1.3%; IC50 (CCRF-CEM [21]): 90 nM; Activity (Candida albicans): inactive
COc1ncnc2c1c(-c1ccoc1)cn2[C@@H]1O[C@H](CO)[C@@H](O)[C@H]1O | > 44000 nM | inactive | 190 nM | 330 nM | > 44000 nM | inactive | inactive | inactive | 150 nM | 110 nM | 1790 nM | 8280 nM | inactive | > 20000 nM | 28800 nM | inactive | inactive | inactive | inactive | 130 nM | Activity (CCRF-CEM [7]): 8.5%; Activity (CCRF-CEM [16]): 0.7%; IC50 (MRC5): 29400 nM; Activity (Pseudomonas aeruginosa [17]): inactive; IC50 (A549): 1160 nM; IC50 (K562 [18]): 2820 nM; Activity (Escherichia coli [19]): inactive; IC50 (HepG2): 290 nM; Activity (CCRF-CEM [20]): 1.6%; IC50 (CCRF-CEM [21]): 110 nM; Activity (Candida albicans): inactive
COc1ncnc2c1c(I)cn2[C@@H]1O[C@H](CO)[C@@H](O)[C@H]1O | > 44000 nM | inactive | > 20000 nM | > 44000 nM | > 44000 nM | inactive | inactive | inactive | 2300 nM | > 20000 nM | 14300 nM | > 44000 nM | inactive | > 20000 nM | 91000 nM | inactive | inactive | inactive | inactive | > 20000 nM | Activity (CCRF-CEM [7]): 6%; Activity (CCRF-CEM [16]): 0.2%; IC50 (MRC5): 63000 nM; Activity (Pseudomonas aeruginosa [17]): inactive; IC50 (A549): > 20000 nM; IC50 (K562 [18]): 14800 nM; Activity (Escherichia coli [19]): inactive; IC50 (HepG2): > 20000 nM; Activity (CCRF-CEM [20]): 0.9%; IC50 (CCRF-CEM [21]): 1150 nM; Activity (Candida albicans): inactive
CN(C)c1ncnc2c1c(I)cn2[C@@H]1O[C@H](CO)[C@@H](O)[C@H]1O | > 44000 nM | inactive | 70 nM | 690 nM | > 44000 nM | inactive | inactive | inactive | 50 nM | 90 nM | 190 nM | > 44000 nM | inactive | 100 nM | 45700 nM | inactive | inactive | inactive | inactive | 120 nM | Activity (CCRF-CEM [7]): 9.4%; Activity (CCRF-CEM [16]): 4.8%; IC50 (MRC5): 91700 nM; Activity (Pseudomonas aeruginosa [17]): inactive; IC50 (A549): 340 nM; IC50 (K562 [18]): 50 nM; Activity (Escherichia coli [19]): inactive; IC50 (HepG2): 13900 nM; Activity (CCRF-CEM [20]): 1.3%; IC50 (CCRF-CEM [21]): 1590 nM; Activity (Candida albicans): inactive
CNc1ncnc2c1c(-c1ccco1)cn2[C@@H]1O[C@H](CO)[C@@H](O)[C@H]1O | > 44000 nM | inactive | 220 nM | 60 nM | > 44000 nM | inactive | inactive | inactive | 620 nM | 230 nM | 5000 nM | 140 nM | inactive | > 20000 nM | 5040 nM | inactive | inactive | inactive | inactive | 440 nM | Activity (CCRF-CEM [16]): 1%; IC50 (MRC5): 90800 nM; Activity (Pseudomonas aeruginosa [17]): inactive; IC50 (A549): 2570 nM; IC50 (K562 [18]): 15100 nM; Activity (Escherichia coli [19]): inactive; IC50 (HepG2): 850 nM; Activity (CCRF-CEM [20]): 1.4%; IC50 (CCRF-CEM [21]): 180 nM; Activity (Candida albicans): inactive
Cc1nc(N)c2c(I)cn([C@@H]3O[C@H](CO)[C@@H](O)[C@H]3O)c2n1 | > 44000 nM | inactive | 5120 nM | 2450 nM | > 44000 nM | inactive | inactive | inactive | 2050 nM | > 20000 nM | 4180 nM | > 44000 nM | inactive | 3480 nM | 24600 nM | inactive | inactive | inactive | inactive | > 20000 nM | IC50 (MRC5): 85800 nM; Activity (Pseudomonas aeruginosa [17]): inactive; IC50 (A549): 12100 nM; IC50 (K562 [18]): 1110 nM; Activity (Escherichia coli [19]): inactive; IC50 (HepG2): 6310 nM; IC50 (CCRF-CEM [21]): 9030 nM; Activity (Candida albicans): inactive
COc1ncnc2c1c(-c1ccco1)cn2[C@@H]1O[C@H](CO)[C@@H](O)[C@H]1O | > 44000 nM | inactive | 60 nM | 20 nM | > 44000 nM | inactive | inactive | inactive | 100 nM | 40 nM | 1020 nM | 30 nM | inactive | 160 nM | 430 nM | inactive | inactive | inactive | inactive | 40 nM | Activity (CCRF-CEM [7]): 6.8%; IC50 (MRC5): 1700 nM; Activity (Pseudomonas aeruginosa [17]): inactive; IC50 (A549): 30 nM; IC50 (K562 [18]): 380 nM; Activity (Escherichia coli [19]): inactive; IC50 (HepG2): 300 nM; Activity (CCRF-CEM [20]): 1.4%; IC50 (CCRF-CEM [21]): 20 nM; Activity (Candida albicans): inactive
